Assay results reported in ChEMBL document CHEMBL2057134, “Small molecule tertiary amines as agonists of the nuclear hormone receptor Rev-erbα” (Bioorg Med Chem Lett, 2012).

Experiments:
[1] = biological target: T1, Nuclear receptor subfamily 1 group D member 1 (Homo sapiens) (UniProt P20393); experiment: Agonist activity at Rev-Erbalpha expressed in HEK293 cells coexpressing […] promoter assessed as repression of transcription at 10 uM after 24 hrs by dual-Glo luciferase assay relative to control; format: functional, cell-based
T1 sequence (whole entry): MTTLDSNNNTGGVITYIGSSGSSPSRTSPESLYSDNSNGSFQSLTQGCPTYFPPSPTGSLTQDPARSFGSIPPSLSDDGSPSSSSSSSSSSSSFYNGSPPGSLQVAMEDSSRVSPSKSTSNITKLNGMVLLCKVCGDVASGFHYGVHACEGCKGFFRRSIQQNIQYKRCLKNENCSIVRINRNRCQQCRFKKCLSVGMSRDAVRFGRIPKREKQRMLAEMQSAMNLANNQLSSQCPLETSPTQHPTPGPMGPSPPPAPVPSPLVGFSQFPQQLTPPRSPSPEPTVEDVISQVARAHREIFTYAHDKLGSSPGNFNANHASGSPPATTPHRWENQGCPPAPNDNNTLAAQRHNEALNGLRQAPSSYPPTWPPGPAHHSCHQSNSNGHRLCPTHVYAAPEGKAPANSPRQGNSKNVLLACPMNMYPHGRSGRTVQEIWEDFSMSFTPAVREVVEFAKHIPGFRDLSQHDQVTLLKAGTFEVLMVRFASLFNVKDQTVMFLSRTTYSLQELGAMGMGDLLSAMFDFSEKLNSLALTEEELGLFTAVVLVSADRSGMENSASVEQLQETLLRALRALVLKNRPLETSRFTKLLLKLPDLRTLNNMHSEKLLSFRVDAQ
Method in brief: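 Cells co-transfected with full-length Rev-erbα expression plasmid plus Bmal1 promoter-luciferase reporter; renilla luciferase for normalization and toxicity check. Average of 2 or more experiments.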

[2] = biological target: T2, Nuclear receptor subfamily 1 group D member 1 (Homo sapiens, UniProt P20393); experiment: Agonist activity at Rev-Erbalpha expressed in HEK293 cells coexpressing […] promoter assessed as repression of transcription after 24 hrs by dual-Glo luciferase assay; format: functional, cell-based
T2 sequence (P20393 whole entry): T1 sequence (whole entry)
Method in brief: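 Cells co-transfected with full-length Rev-erbα expression plasmid and Bmal1 promoter-driven luciferase reporter. Renilla luciferase used for normalization and toxicity monitoring. Average of 2 or more experiments.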

[3] = Drug uptake in C57BL/6 mouse brain at 50 mg/kg, ip measured after 8 hrs by LC-MS/MS analysis
[4] = Plasma concentration in C57BL/6 mouse at 10 mg/kg, ip measured after 2 hrs by LC-MS/MS analysis; format: ADME, organism-based; design: dose 10 mg/kg, route intraperitoneal
Method in brief: (§1)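 C57Bl6 mice (n = 3) given 10 mg/kg IP in 10:10:80 DMSO:Tween:water; blood and brain collected at 2 h. Plasma frozen at −80°C. Plasma and brain mixed with acetonitrile (1:5 v:v or w:v), brain probe-sonicated. Drug quantified by LC-MS/MS against standards in plasma or blank brain matrix.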

[5] = Drug uptake in C57BL/6 mouse brain at 10 mg/kg, ip measured after 2 hrs by LC-MS/MS analysis; format: ADME, organism-based; design: dose 10 mg/kg, route intraperitoneal; details: read-out: Drug uptake; method in brief: as §1

Compound | Ratio [1] | EC50 [2] | further results
Cc1ccc(S(=O)(=O)N(CC(=O)OC(C)(C)C)Cc2ccc([N+](=O)[O-])s2)cc1 | 0.5 | 3000 nM | 
O=[N+]([O-])c1ccc(CN(Cc2ccc(Cl)cc2)CC2CCN(Cc3ccccc3)C2)s1 (racemic) | 1 |  | 
CC(C)(C)OC(=O)CN(Cc1ccc(Cl)cc1)Cc1cnc[nH]1 | 0.88 |  | 
O=C(Oc1ccccc1)N1CCC(CN(Cc2ccc(Cl)cc2)Cc2ccc([N+](=O)[O-])s2)C1 (racemic) | 0.55 |  | 
O=C(Nc1ccc([N+](=O)[O-])cc1)N1CCC(CN(Cc2ccc(Cl)cc2)Cc2ccc([N+](=O)[O-])s2)C1 (racemic) | 0.37 | 400 nM | 
CC(C)(C)OC(=O)CN(Cc1ccc(Cl)cc1)Cc1nc2ccccc2s1 | 0.82 |  | 
C=CCOC(=O)N1CCC(CN(Cc2ccc(Cl)cc2)Cc2ccc([N+](=O)[O-])s2)C1 (racemic) | 0.35 | 670 nM | 
Cc1ccc(S(=O)(=O)N(Cc2ccc(Cl)cc2)Cc2ccc([N+](=O)[O-])s2)cc1 | 0.5 | 2500 nM | 
CCOC(=O)N1CCC(CN(Cc2ccc(Cl)cc2)Cc2ccc([N+](=O)[O-])s2)C1 (racemic) [SR9009] |  |  | concentration at 8 h [3]: 8700 nM
O=[N+]([O-])c1ccc(CN(Cc2ccc(Cl)cc2)CC2COc3ccccc3O2)s1 (racemic) | 0.4 | 7800 nM | 
CC(C)(C)OC(=O)CN(Cc1ccc(Cl)cc1)Cc1cccs1 | 0.93 |  | 
O=[N+]([O-])c1ccc(CN(Cc2ccc(Cl)cc2)Cc2nc3ccccc3s2)s1 | 0.5 | 4000 nM | 
O=[N+]([O-])c1ccc(CN(Cc2ccc(Cl)cc2)Cc2ccc3ccccc3c2)s1 | 0.7 | 8800 nM | 
CC(C)(C)OC(=O)CN(Cc1ccc([N+](=O)[O-])s1)C(=O)c1cccc2ccccc12 | 0.48 | 2600 nM | 
O=[N+]([O-])c1ccc(CN(Cc2ccc(Cl)cc2)CC2CCN(S(=O)(=O)c3cccc4ccccc34)C2)s1 (racemic) | 0.45 | 450 nM | 
CC(C)(C)OC(=O)CN(Cc1ccc(Cl)cc1)CC1CCCC1 | 1.1 |  | 
CC(C)(C)OC(=O)CN(Cc1ccc([N+](=O)[O-])cc1)Cc1ccc([N+](=O)[O-])s1 | 0.58 | 2500 nM | 
O=[N+]([O-])c1ccc(CN(Cc2ccc(Cl)cc2)CC2CCN(S(=O)(=O)Cc3ccccc3)C2)s1 (racemic) | 0.4 | 630 nM | 
Cc1ccc(S(=O)(=O)N2CCC(CN(Cc3ccc(Cl)cc3)Cc3ccc([N+](=O)[O-])s3)C2)cc1 (racemic) | > 1 |  | 
O=[N+]([O-])c1ccc(CN(Cc2ccc(Cl)cc2)Cc2ccc(C(F)(F)F)cc2)s1 | 0.45 | 5500 nM | 
O=C(c1cccc2ccccc12)N(Cc1ccc(Cl)cc1)Cc1ccc([N+](=O)[O-])s1 | 0.4 | 2600 nM | 
CC(C)(C)OC(=O)CN(Cc1ccc([N+](=O)[O-])s1)Cc1cccc2ccccc12 | 0.6 | 2500 nM | 
CC(C)(C)OC(=O)CN(Cc1ccc([N+](=O)[O-])s1)S(=O)(=O)c1cccc2ccccc12 | 0.37 | 800 nM | 
CS(=O)(=O)n1ccc(CN(Cc2ccc(Cl)cc2)Cc2ccc([N+](=O)[O-])s2)c1 | 1 |  | 
CC(C)(C)OC(=O)CNCc1ccc(Cl)cc1 | 1.2 |  | 
CC(C)(C)OC(=O)CN(Cc1ccncc1)Cc1ccc(Cl)cc1 | 0.81 |  | 

More lines, main results first:

Ratio [1] | EC50 [2] | Compound | further results
0.75 | 3000 nM | NC(=O)CN(Cc1ccc(Cl)cc1)Cc1ccc([N+](=O)[O-])s1 | 
0.9 |  | CC(C)(C)OC(=O)N1CCCC(CN(Cc2ccc(Cl)cc2)Cc2ccc([N+](=O)[O-])s2)C1 (racemic) | 
0.85 |  | O=C(O)CN(Cc1ccc(Cl)cc1)Cc1ccc([N+](=O)[O-])s1 | 
0.31 |  | CC(C)(C)OC(=O)N1CCC(N(Cc2ccc(Cl)cc2)Cc2ccc([N+](=O)[O-])s2)CC1 | 
0.14 |  | CC(C)(C)OC(=O)N1CCCC(N(Cc2ccc(Cl)cc2)Cc2ccc([N+](=O)[O-])s2)C1 (racemic) | 
0.24 | 1600 nM | CC(C)(C)OC(=O)N1CCC(N(Cc2ccc(Cl)cc2)Cc2ccc([N+](=O)[O-])s2)C1 (racemic) | 
0.33 | 620 nM | O=C(Nc1ccccc1)N1CCC(CN(Cc2ccc(Cl)cc2)Cc2ccc([N+](=O)[O-])s2)C1 (racemic) | 
0.95 |  | CN1CCC(CN(Cc2ccc(Cl)cc2)Cc2ccc([N+](=O)[O-])s2)C1 (racemic) | 
0.3 | 7400 nM | O=[N+]([O-])c1ccc(CN(Cc2ccc(Cl)cc2)CC2CCCCC2)s1 | 
0.79 | 2500 nM | N#CCN(Cc1ccc(Cl)cc1)Cc1ccc([N+](=O)[O-])s1 | 
0.8 | 3900 nM | COC(=O)CN(Cc1ccc(Cl)cc1)Cc1ccc([N+](=O)[O-])s1 | 
0.33 | 1800 nM | CC(C)(C)OC(=O)N1CCC(CN(Cc2ccc(Cl)cc2)Cc2ccc([N+](=O)[O-])s2)C1 (racemic) | 
0.35 | 670 nM | CCCCNC(=O)N1CCC(CN(Cc2ccc(Cl)cc2)Cc2ccc([N+](=O)[O-])s2)C1 (racemic) | concentration at 2 h [4]: 530 nM; concentration at 2 h [5]: 240 nM
0.3 | 570 nM | CS(=O)(=O)N1CCC(CN(Cc2ccc(Cl)cc2)Cc2ccc([N+](=O)[O-])s2)C1 (racemic) | concentration at 2 h [4]: 540 nM; concentration at 2 h [5]: 1300 nM
0.6 |  | CC(C)(C)OC(=O)CN(Cc1ccc2ccccc2c1)Cc1ccc([N+](=O)[O-])s1 | 
0.35 | 1600 nM | CC(=O)N1CCC(CN(Cc2ccc(Cl)cc2)Cc2ccc([N+](=O)[O-])s2)C1 (racemic) | 
0.8 |  | CC(C)(C)OC(=O)N1CCC(CN(Cc2ccc(Cl)cc2)Cc2ccc([N+](=O)[O-])s2)CC1 | 
1.1 |  | CC(C)(C)OC(=O)CN(Cc1ccccc1)Cc1ccc([N+](=O)[O-])s1 | 
0.77 | 2000 nM | CC(C)(C)OC(=O)CN(Cc1ccc(F)cc1)Cc1ccc([N+](=O)[O-])s1 | 
0.68 | 2900 nM | COc1ccc(CN(CC(=O)OC(C)(C)C)Cc2ccc([N+](=O)[O-])s2)cc1 | 
